According to ChEMBL document CHEMBL6096700, “Modulation of Mitochondria-Endoplasmic Reticulum Contacts (MERCs) by Small Molecules as a New Strategy for Restoring Lipid Metabolism in an Amyotrophic Lateral Sclerosis Model” (J Med Chem, 2025):
Active and inactive are the calls of the source. Where a SMILES comes first, the peptide text is derived from it. The star is where a group is joined. Cbz = O=C(OCc1ccccc1)*

Key:
[1] = Modulation of mitochondria-endoplasmic reticulum contacts in human HCT-116 cells expressing MERLIN by BRET assay; format: functional, cell-based
How it was run: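 MERLIN-HCT116 BRET biosensor cells (RLuc8 donor, mVenus acceptor) seeded at 4500/well for 24 h, then treated with compound overnight. Coelenterazine h 5 μM added for 8 min in the dark, read at RT. BRET = acceptor/donor emission minus RLuc8-only background, with DMSO, RLuc8 and RLuc8-mVenus controls; plates kept if Z'>0.7.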

HCT-116 [2] = assay: Cytotoxicity against human HCT-116 cells assessed as cell viability at 1 uM incubated for 24 hrs by MTT assay; format: toxicity, cell-based; settings: hct-116, 24 h
How it was run: (§1)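 HCT116 cells grown in phenol red-free McCoy's 5A with 10% FBS and 1% penicillin/streptomycin. Exposed 24 h to compound at 1, 5 or 10 μM. Viability measured by MTT reduction to formazan read by absorbance, expressed as percent of untreated controls. Safety threshold >80% viability. Mean ± SEM of three independent experiments.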

HCT-116 [3] = assay: Cytotoxicity against human HCT-116 cells assessed as cell viability at 5 uM incubated for 24 hrs by MTT assay; format: toxicity, cell-based; settings: hct-116, 24 h; how it was run: as §1
HCT-116 [4] = assay: Induction of extracellular NBD-labeled cholesterol uptake in human HCT-116 cells at 1 uM incubated for 24 hrs followed by NBD-labeled cholesterol addition measured after 1 to 3 hrs by fluorescence based assay; format: functional, cell-based; settings: time 25-27 hrs
How it was run: (§2)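 HCT116 cells seeded 24 h at 37 °C, 5% CO2, then treated with compound for 24 h. NBD-cholesterol added for 1 and 3 h. Cells washed three times with PBS, fluorescence read at 469/537 nm, compared with untreated cells. Mean ± SEM of three independent experiments.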

[5] = Permeability of compound incubated for 2.5 hrs by PAMPA; format: ADME
How it was run: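 PAMPA-BBB: compounds in PBS/EtOH 70:30, pH 7.4, placed in a donor plate over a filter coated with porcine brain lipid in dodecane (20 mg/mL), with phosphate-buffer acceptor. Incubated 2 h 30 min at RT. Acceptor concentration read by absorbance at 2–5 wavelengths, three wells, two runs (mean ± SD). Ten reference drugs; CNS+ if Pe >4.4 × 10–6 cm s–1.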

HCT-116 [6] = assay: Induction of extracellular NBD-labeled cholesterol uptake in human HCT-116 cells at 5 uM incubated for 24 hrs followed by NBD-labeled cholesterol addition measured after 3 hrs by fluorescence based assay; format: functional, cell-based; settings: time 27.0 hrs; how it was run: as §2
Lymphoblastoid cell [7] = assay: Induction of extracellular NBD-labeled cholesterol uptake in patient-derived Sporadic ALS lymphoblastoid cells at 5 uM incubated for 24 hrs followed by NBD-labeled cholesterol addition measured after 1 hr by fluorescence based assay; format: functional; settings: Homo sapiens, time 25.0 hrs
Lymphoblastoid cell [8] = assay: Induction of extracellular NBD-labeled cholesterol uptake in patient-derived C9orf72-mutated familial ALS lymphoblastoid cells at 5 uM incubated for 24 hrs followed by NBD-labeled cholesterol addition measured after 1 hr by fluorescence based assay; format: functional; settings: Homo sapiens, time 25.0 hrs
Lymphoblastoid cell [9] = assay: Induction of extracellular NBD-labeled cholesterol uptake in patient-derived SOD1 ALS lymphoblastoid cells at 5 uM incubated for 24 hrs followed by NBD-labeled cholesterol addition measured after 1 hr by fluorescence based assay; format: functional; settings: Homo sapiens, time 25.0 hrs
Lymphoblastoid cell [10] = assay: Induction of cholesteryl ester formation in patient-derived lymphoblastoid cells at 5 uM incubated for 24 hrs by Amplex assay; format: functional, cell-based; settings: Homo sapiens
How it was run: (§3)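 Control and sporadic ALS lymphoblastoid cells treated 24 h with compound at 5 μM or vehicle. Lipids extracted from equal cell amounts with chloroform:methanol 2:1 (v/v). Organic phase dried, resuspended in assay buffer, and cholesteryl esters quantified with the Amplex cholesterol kit. Individual values reported.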

Lymphoblastoid cell [11] = assay: Induction of lipid droplet formation in patient-derived lymphoblastoid cells at 5 uM incubated for 24 hrs by LipidTOX Green/DAPI staining based analysis; format: functional; settings: Homo sapiens
How it was run: (§4)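 Control and sporadic ALS lymphoblastoid cells treated 24 h with compound at 5 μM or vehicle, fixed in 4% PFA, washed in PBS. Lipid droplets stained 2 h with LipidTOX Green, nuclei with DAPI. Confocal imaging and image-based quantification of >100 cells per condition; mean ± SEM.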

Lymphoblastoid cell [12] = assay: Induction of cholesteryl ester formation in patient-derived Sporadic ALS lymphoblastoid cells at 5 uM incubated for 24 hrs by Amplex assay; format: functional, cell-based; settings: Homo sapiens; how it was run: as §3
Lymphoblastoid cell [13] = assay: Induction of lipid droplet formation in patient-derived Sporadic ALS lymphoblastoid cells at 5 uM incubated for 24 hrs by LipidTOX Green/DAPI staining based analysis; format: functional; settings: Homo sapiens; how it was run: as §4
Lymphoblastoid cell [14] = assay: Induction of extracellular NBD-labeled cholesterol uptake in patient-derived Sporadic ALS lymphoblastoid cells at 5 uM incubated for 24 hrs followed by NBD-labeled cholesterol addition measured after 1 hr in presence of SSO by fluorescence based assay; format: functional; settings: Homo sapiens, time 25.0 hrs
How it was run: (§5)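 Lymphoblastoid lines from controls (C100, C112) and sporadic ALS patients (E2, E4) treated 24 h with compound at 5 μM. BLT1, SSO or EZE (10 μM) added 15 min before NBD-cholesterol, which was left for 1 h. Cells washed three times with PBS, fluorescence read at 469/537 nm. Run in triplicate; mean ± SEM.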

Lymphoblastoid cell [15] = assay: Induction of extracellular NBD-labeled cholesterol uptake in patient-derived Sporadic ALS lymphoblastoid cells at 5 uM incubated for 24 hrs followed by NBD-labeled cholesterol addition measured after 1 hr in presence of EZE by fluorescence based assay; format: functional; settings: Homo sapiens, time 25.0 hrs; how it was run: as §5
Lymphoblastoid cell [16] = assay: Induction of extracellular NBD-labeled cholesterol uptake in patient-derived Sporadic ALS lymphoblastoid cells at 5 uM incubated for 24 hrs followed by NBD-labeled cholesterol addition measured after 1 hr in presence of […] by fluorescence based assay; format: functional; settings: Homo sapiens, time 25.0 hrs; how it was run: as §5
Lymphoblastoid cell [17] = assay: Induction of extracellular NBD-labeled cholesterol uptake in patient-derived lymphoblastoid cells at 5 uM incubated for 24 hrs followed by NBD-labeled cholesterol addition measured after 1 hr in presence of SSO by fluorescence based assay; format: functional; settings: Homo sapiens, time 25.0 hrs
Lymphoblastoid cell [18] = assay: Induction of extracellular NBD-labeled cholesterol uptake in patient-derived lymphoblastoid cells at 5 uM incubated for 24 hrs followed by NBD-labeled cholesterol addition measured after 1 hr in presence of EZE by fluorescence based assay; format: functional; settings: Homo sapiens, time 25.0 hrs
Lymphoblastoid cell [19] = assay: Induction of extracellular NBD-labeled cholesterol uptake in patient-derived lymphoblastoid cells at 5 uM incubated for 24 hrs followed by NBD-labeled cholesterol addition measured after 1 hr in presence of […] by fluorescence based assay; format: functional; settings: Homo sapiens, time 25.0 hrs
Lymphoblastoid cell [20] = assay: Improvement in spare respiratory capacity in patient-derived Sporadic ALS lymphoblastoid cells at 5 uM incubated for 24 hrs by Seahorse XF analysis; format: functional, cell-based; settings: Homo sapiens
How it was run: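 Control and sALS lymphoblasts plated at 200,000 cells/well on poly-L-lysine and cultured 24 h ± compound (5 μM). Then moved to bicarbonate-free DMEM with 2 mM glutamine, 5 mM glucose, 2% FBS, 1 mM pyruvate and 5 mM HEPES pH 7.4, 1 h without CO2. Seahorse Mito Stress OCR: basal, oligomycin 1 μM, FCCP 3 μM, antimycin/rotenone 2.5 μM each. Four replicates, mean ± SEM.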

Lymphoblastoid cell [21] = assay: Modulation of mitochondria-endoplasmic reticulum contacts in patient-derived Sporadic ALS lymphoblastoid cells at 5 uM incubated for 24 hrs by Seahorse XF analysis; format: functional, cell-based; settings: Homo sapiens
HCT-116 [22] = assay: Modulation of mitochondria-endoplasmic reticulum contacts in human HCT-116 cells at 25 uM incubated for 1 hr by TEM analysis; format: functional, cell-based
Lymphoblastoid cell [23] = assay: Induction of lipid droplet formation in patient-derived Sporadic ALS lymphoblastoid cells at 5 uM incubated for 24 hrs by TEM analysis; format: functional, cell-based; settings: Homo sapiens
How it was run: (§6)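 Control and sporadic ALS lymphoblasts with or without compound (5 μM, 24 h) were fixed 4 h at 4 °C in 4% paraformaldehyde/2.5% glutaraldehyde in 0.1 M phosphate pH 7.3. Postfixed in osmium tetroxide/potassium ferrocyanide, acetone-dehydrated, Spurr-embedded. 60 nm sections stained with lead citrate and imaged by TEM at 80 kV.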

Lymphoblastoid cell [24] = assay: Restoration of mitochondrial cristae structure in patient-derived Sporadic ALS lymphoblastoid cells at 5 uM incubated for 24 hrs by TEM analysis; format: functional, cell-based; settings: Homo sapiens; how it was run: as §6

| EC50 [1] [µM] | permeability [5] | Structure (SMILES) | Activity (HCT-116 [2]) | Activity (HCT-116 [4]) | further results |
| --- | --- | --- | --- | --- | --- |
| 20.2 |  | O=C(Nc1ccc(F)cc1)c1cc(Cl)ccc1O |  |  |  |
| 9.7 | Permeable | N#Cc1ccc(NC(=O)c2cc(Cl)ccc2O)cc1 | Non-toxic | inactive | Activity (HCT-116 [3]): Non-toxic |
| 21.7 |  | O=C(Nc1ccc([N+](=O)[O-])cc1)c1cccc2ccccc12 |  |  |  |
| 2.44 | Permeable | O=C(Nc1ccc([N+](=O)[O-])cc1)c1cc(Cl)ccc1O |  | inactive |  |
|  | Permeable | O=C(Nc1ccccc1)c1cc(Cl)ccc1O | Non-toxic | inactive | Activity (HCT-116 [3]): Non-toxic; Activity (HCT-116 [6]): Active; Activity (Lymphoblastoid cell [7]): Active; Activity (Lymphoblastoid cell [8]): Active; Activity (Lymphoblastoid cell [9]): inactive; Activity (Lymphoblastoid cell [10]): Active; Activity (Lymphoblastoid cell [11]): Active; Activity (Lymphoblastoid cell [12]): Active; Activity (Lymphoblastoid cell [13]): Active; Activity (Lymphoblastoid cell [14]): Active; Activity (Lymphoblastoid cell [15]): Active; Activity (Lymphoblastoid cell [16]): Not active; The Result Suggests That Cell Surface Hdl Scavenger Receptor B, Type 1 (Sr-B1) May Be Involved In Mechanism Of Action; Activity (Lymphoblastoid cell [17]): Active; Activity (Lymphoblastoid cell [18]): Active; Activity (Lymphoblastoid cell [19]): Not active; The Result Suggests That Cell Surface Hdl Scavenger Receptor B, Type 1 (Sr-B1) May Be Involved In Mechanism Of Action; Activity (Lymphoblastoid cell [20]): Active; Activity (Lymphoblastoid cell [21]): Active; Activity (HCT-116 [22]): Active; Activity (Lymphoblastoid cell [23]): Active; Activity (Lymphoblastoid cell [24]): Active |
| 13.7 |  | CC(C)C[C@@H](C=O)NC(=O)[C@H](CC(C)C)NC(=O)[C@H](CC(C)C)NC(=O)OCc1ccccc1 [MG-132] (Cbz-Leu-Leu-Leu-aldehyde) |  |  |  |
| 5.64 |  | O=C(Nc1ccc([N+](=O)[O-])cc1F)c1cc(Cl)ccc1O | Non-toxic | inactive |  |
| 3.34 |  | O=C(Nc1ccc([N+](=O)[O-])cc1Cl)c1cccc2ccccc12 |  |  |  |
| 10.2 |  | CNC(=O)c1ccc(NC(=O)c2cc(Cl)ccc2O)cc1 |  |  |  |
| 5.68 |  | O=C(Nc1ccc([N+](=O)[O-])cc1Cl)c1cc(Cl)ccc1O [NICLOSAMIDE] | Non-toxic | inactive |  |
| 8.32 | Permeable | O=C(Nc1cccc([N+](=O)[O-])c1)c1cc(Cl)ccc1O | Non-toxic | inactive | Activity (HCT-116 [3]): Non-toxic |
